Screening results: PubChem, SRMLSC
Shown is part of a subset that was picked to be rich in hits.
Lung fibro prol: blocks proliferation of human lung fibroblasts; 85,000 tested, 1.1% active; viability, % at 10 µM; AID 719; LL 47 human lung fibroblast viability, ATP luminescence; active compounds read low;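 active means viability at or below 50% in the single dose screen; inactive means viability above 50%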;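 further: compound exposure lasted 72 h before the ATP readout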
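Test system: LL 47 human lung fibroblasts / Incubation: 72 h compound exposure at 37 °C after overnight plating / Technique: luminescent ATP detection, CellTiter-Glo / Compound dosing: 0.1% DMSO in all compound wells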
HUVEC prolif 384: blocks proliferation of human endothelial cells | HUVEC proliferation, CellTiter-Glo luminescence, 72 h; active compounds read low | viability, % at 10 µM (by protocol) | 86,000 tested, 1.1% active | AID 648;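 active means viability at or below 30%; inactive means viability above 30%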
HCT116 bCat-KO: beta-catenin-lacking colon tumor cell growth suppression | HCT116 beta-catenin knockout viability, CellTiter-Glo, 60 h; active compounds read low | viability, % at 10 µM | 140,000 tested, 1.5% active;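 active means viability at or under a set limit, the compound median less 4 SD, cut at about 6% in these data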
H69AR growth 86K: blocks growth of human H69AR lung tumor cells; 85,000 tested, 6% active; H69AR lung tumor viability, ATP luminescence, 72 h; active compounds read low; viability, % at 10 µM;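 active means viability at or below 40%; inactive means viability above 40%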;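 further: multidrug resistant small cell line overexpressing MRP-1 efflux transporter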
PTEN del growth: growth suppressors of cells with PTEN tumor suppressor deletion | HCT116 PTEN-null viability, CellTiter-Glo, 60 h; active compounds read low | viability, % at 10 µM | 140,000 tested, 1.2% active | AID 827;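 active means viability at or below a set limit, 4 SD under the median of all tested compounds, cut at about 3.7% in these data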;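 further: PTEN knockout HCT116 line with beta catenin targeted HCT116 as companion control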
Large screens that a line does not name were inactive.

COc1ccc(-c2cn3c(C)c(C(=O)Nc4ccncc4)sc3n2)cc1	none
Cc1onc(-c2ccccc2)c1C(=O)Nc1sc2c(c1C(N)=O)CCC2	H69AR growth 86K 34
CCOC(=O)CC(=O)CSc1nc2c(cc1C#N)CCC2	H69AR growth 86K 35
Cc1cc(C)nc(SCC(=O)NC2=NN=C(c3ccc(Br)cc3)CS2)n1	HCT116 bCat-KO 1.5, PTEN del growth 2.8 (no result: Lung fibro prol, HUVEC prolif 384, H69AR growth 86K)
COCCCNC(=O)C1CCCN(S(=O)(=O)c2ccc(C)cc2)C1 (stereo not drawn)	none
CN(O)/C=c1/ccc2c(n1)C(=O)C=CC=2	H69AR growth 86K 37
CCc1ccc2[nH]c(=O)c(CN(Cc3ccco3)S(=O)(=O)c3ccc4c(c3)OCCO4)cc2c1	H69AR growth 86K 23
CCN1C=CC(=C2C(=O)c3ccccc3C2=O)C=C1	H69AR growth 86K 27.1
CCOC(=O)C(C)CC(C)C(=O)N1CCOCCOCCN(C(=O)C(C)CC(C)C(=O)OCC)CCOCC1 (stereo not drawn)	none
CC(C)c1ccc(-c2nc(N3CCCC3)nc3n[nH]c(N)c23)cc1	H69AR growth 86K 11
CCOc1cc(N2CCOCC2)c(OCC)cc1NC(=O)COc1ncnc2ccc(Br)cc12	Lung fibro prol 42
COc1ccc(C2N(S(=O)(=O)c3ccccc3)CCN2S(=O)(=O)c2ccc(C)cc2)cc1 (stereo not drawn)	none
COc1cc(NCCCCCCCN)c2ncccc2c1	Lung fibro prol 23, HUVEC prolif 384 3.1, HCT116 bCat-KO 1.7, PTEN del growth 2.3
COc1ccc(NC(=O)N2CCCC(c3nc(-c4ccc(C(C)C)cc4)no3)C2)cc1 (stereo not drawn)	none
COc1ccc(C(=O)Oc2coc(CSc3nnc(NC(=O)c4cccs4)s3)cc2=O)cc1	none (no result: Lung fibro prol, HUVEC prolif 384, H69AR growth 86K)
Cc1cc(NC(=O)c2c(F)cccc2F)n(-c2nc3ccccc3[nH]2)n1	H69AR growth 86K 36
Cc1ccc(-c2nc(NCc3ccco3)c3ccccc3n2)cc1	none (no result: Lung fibro prol, HUVEC prolif 384, H69AR growth 86K)
N#C/C(=C\c1cccc(NC(=O)c2ccccc2Cl)c1)C(=O)NCCc1ccccc1	HCT116 bCat-KO 1.2, PTEN del growth 1.5 (no result: Lung fibro prol, HUVEC prolif 384, H69AR growth 86K)
CCNc1nc(NC(C)C)nc(N(C#N)CCOc2ccccc2)n1	H69AR growth 86K 27
COc1ccc(OCC(=O)NNC(=O)C(=O)N2CCCC2)cc1	none (no result: Lung fibro prol, HUVEC prolif 384, H69AR growth 86K)
Cc1ccccc1NC(=S)N(C)Cc1cn(C)c2ccccc12	none (no result: Lung fibro prol, HUVEC prolif 384, H69AR growth 86K)
CCCN1C=CC(=C2C(=O)c3ccccc3C2=O)C=C1	none
CC(=O)Oc1ccc2c(=O)c(Oc3ccccc3)coc2c1OC(C)=O	none (no result: Lung fibro prol, HUVEC prolif 384, H69AR growth 86K)
C/C(=N\NC(=O)Cc1cccc2ccccc12)c1ccncc1	none (no result: Lung fibro prol, HUVEC prolif 384, H69AR growth 86K)
Cc1ccc(N2CCN(C(=O)c3ccccc3)CC2)c(C)c1	none
CCc1nc(NCCCCCO)c2nnn(Cc3ccccc3F)c2n1	none
COc1ccccc1-c1c(C(F)(F)F)oc2cc(OCC(=O)Nc3ccccc3C(F)(F)F)ccc2c1=O	none (no result: Lung fibro prol, HUVEC prolif 384, H69AR growth 86K)
CCCOc1cccc(C(=O)N(Cc2cccs2)C2CCS(=O)(=O)C2)c1 (stereo not drawn)	none
Cn1nnnc1Sc1nc(-c2cccnc2)nc2ccccc12	Lung fibro prol 11.7, H69AR growth 86K 0.0 (no result: HCT116 bCat-KO, PTEN del growth)
C1CCN(CCCNC2C3CC4CC(C3)CC2C4)C1 (stereo not drawn)	none (no result: Lung fibro prol, HUVEC prolif 384, H69AR growth 86K)
O=C(CSc1nc2c(c(=O)n1-c1ccc(Br)cc1)SCC2)Nc1nccs1	H69AR growth 86K 36
COc1ccc(CC(=O)N2CCC(Nc3nc4ccccc4n3Cc3ccc(F)cc3)CC2)cc1	H69AR growth 86K 21
CC(=O)Nc1nc(-c2ccccc2)nc(-c2ccccc2OC(C)=O)n1	H69AR growth 86K 24.2 (no result: Lung fibro prol)
O=C(N/N=C/c1ccc2c(c1)OCO2)c1sc2cc(Cl)ccc2c1Cl	PTEN del growth 2.1 (no result: Lung fibro prol, HUVEC prolif 384, H69AR growth 86K)
COc1ccccc1NCCC(=O)OCC(=O)Nc1ccc(Cl)cn1	none
CCCNc1cc(C)c(C#N)c2nc3ccccc3n12	H69AR growth 86K 37.4
Cc1ccc(-n2nnnc2SCC(=O)N2CC(=O)Nc3ccccc32)cc1	none (no result: Lung fibro prol, HUVEC prolif 384, H69AR growth 86K)
Cc1ccc(C(=C2C3C=CC2C2C(=O)NC(=O)C32)c2ccc(C)cc2)cc1 (stereo not drawn)	none
CCc1cc2c(SCC(=O)c3ccc(C)cc3)ncnc2s1	none
O=C(Nc1ccccc1)c1cccc(-c2nnc(-c3ccccc3)o2)c1	HUVEC prolif 384 19, H69AR growth 86K 26
CC(Nc1nc(N2CCCCC2)nc2ccccc12)c1ccccc1 (stereo not drawn)	Lung fibro prol 21, HUVEC prolif 384 3.6, HCT116 bCat-KO 4.2, H69AR growth 86K 3.2
